Screening data deposited in PubChem by several laboratories.
PABP polyA inh = PABP-poly(A) binding inhibition; P11940; PABP-poly(A) RNA binding, fluorescence polarization; calls only at 35 µM; hit rate 1% among 290,000; AID 2014;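 note: calls also rest on retests at 20 µM and on dose response follow-up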
VIM-2 inh = inhibitors of Pseudomonas aeruginosa VIM-2 metallo-beta-lactamase; purified VIM-2, nitrocefin hydrolysis, epi-absorbance fluorescence; inhibition, % at 5.6 µM; AID 1527; hit rate 0.89% among 290,000;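 active = inhibition above the mean of all tested compounds plus 3 SD, cutoff set per screening run, cut at about 7.5% in these data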;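 note: red hydrolysis product quenches plate fluorescence so inhibitors raise well fluorescence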
PABP1 MLLE inh = blocks PAM2 peptide binding to the PABP1 MLLE domain; P11940; GST-MLLE / FITC-PAM2 fluorescence polarization; hit rate 0.36% among 360,000; inhibition, % at 20 µM; in the data active = inhibition above about 35%, passing the limit was not always enough
eIF4H inh = inhibitors of RNA binding by human eIF4H; Q15056; eIF4H fluorescence polarization binding assay; inhibition, % at 35 µM; hit rate 0.94% among 290,000;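 note: calls also rest on retests at 20 µM and on dose response follow-up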
IMP-1 inh-1 = blocks Pseudomonas aeruginosa IMP-1 metallo-beta-lactamase | inhibition, % at 5.6 µM | hit rate 0.45% among 290,000 | purified IMP-1, nitrocefin hydrolysis, epi-absorbance fluorescence;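 active = inhibition above the mean plus 3 SD of all compounds in the same screening run, cut at about 4.5% in these data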
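Assay system: purified recombinant IMP-1 beta-lactamase. Input: IMP-1 0.2 nM before substrate addition. Buffer or medium: Zinc- and detergent-supplemented HEPES buffer, pH 7.1. Schedule: 25 °C, 15 min preincubation, 25 min reaction. Signal: Epi-absorbance fluorescence, 480 nm excitation, 530 nm emission. Evaluation: percent inhibition from optical density relative to buffer-blank wells.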
IMP-1 inh-2 = selectivity counter-screen for VIM-2 inhibitors: IMP-1 metallo-beta-lactamase inhibitors | shares compounds with VIM-2 inh | purified IMP-1, nitrocefin hydrolysis, epi-absorbance fluorescence | inhibition, % at 5.6 µM | 1,300 tested, under 10 active | AID 1856
VIM-2 FRET ctr = inhibits VIM-2 in FRET assay to exclude epi-absorbance artifacts; hit rate 23% among 1,300; purified VIM-2, CCF2 FRET substrate hydrolysis; shares compounds with VIM-2 inh; inhibition, % at 5.6 µM;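 active = inhibition above the mean of all tested compounds plus 3 SD, cut at about 19% in these data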
TEM-1 counter-1 = TEM-1 inhibition, counter-screen for VIM-2 inhibitors; shares compounds with VIM-2 inh; hit rate 3% among 1,300; AID 1866; Purified TEM-1, nitrocefin hydrolysis, epi-absorbance fluorescence; inhibition, % at 5.6 µM;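 active = inhibition above that campaign's mean inhibition plus 3 SD, cut at about 0.46% in these data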
Target sequence (P62593 whole entry, looked up): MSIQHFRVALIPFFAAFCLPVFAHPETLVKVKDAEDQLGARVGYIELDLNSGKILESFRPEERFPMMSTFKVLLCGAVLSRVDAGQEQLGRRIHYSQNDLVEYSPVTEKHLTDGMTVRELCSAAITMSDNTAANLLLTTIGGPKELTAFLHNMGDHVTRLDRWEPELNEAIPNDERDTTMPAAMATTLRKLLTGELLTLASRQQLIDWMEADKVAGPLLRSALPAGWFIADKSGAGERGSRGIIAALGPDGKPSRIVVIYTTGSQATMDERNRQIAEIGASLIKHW
VIM-2 confirm 2 = confirmation of P. aeruginosa VIM-2 metallo-beta-lactamase inhibitors; shares compounds with VIM-2 inh; purified VIM-2, nitrocefin hydrolysis, epi-absorbance; inhibition, % at 5.6 µM; hit rate 96% among 1,300;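 active = inhibition of the VIM-2 beta-lactamase enzyme above about 11% from the earlier first-round screen, limit read from the data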
VIM-2 inh confirm = VIM-2 inhibition, confirmation assay | shares compounds with IMP-1 inh-1 | purified VIM-2 enzyme, nitrocefin absorbance | inhibition, % at 5.6 µM | hit rate 73% among 200 | AID 1860; in the data active = inhibition above about 8%
TEM-1 counter-2 = blocks E. coli TEM-1 beta-lactamase, VIM-2 IMP-1 counter-screen | shares compounds with IMP-1 inh-1 | inhibition, % at 5.6 µM | hit rate 50% among 200 | AID 2184 | nitrocefin absorbance inhibition; in the data active = inhibition above about 0.66%
IMP-1 confirm = confirmation of P. aeruginosa IMP-1 metallo-beta-lactamase inhibitors; shares compounds with IMP-1 inh-1; purified IMP-1 enzyme, absorbance substrate hydrolysis; inhibition, % at 5.6 µM; hit rate 60% among 200; in the data active = inhibition above about 4.9%
Each line names hits and unclear results; the compound was inactive in the other large screens (follow-up assays come after a bar, where shown). Most compounds without a hit are left out; they make up all but 2.2% or so of the library. Unless noted, the rule behind the calls is not given here.

CCC(CC)C(=O)NCCc1ccc(OC)cc1	none
CCN1CCN(C(=O)Cn2nc(-c3ccc(Cl)cc3)ccc2=O)CC1	VIM-2 inh 23 | IMP-1 inh-2 inactive | VIM-2 FRET ctr inactive | TEM-1 counter-1 inactive | VIM-2 confirm 2 27
Oc1ccccc1/C=N/c1c(-c2ccco2)nc2ccccn12	PABP polyA inh inconclusive, eIF4H inh inconclusive
CC1=C(C(=O)N(C)C)CC(CC(=O)NCC2CCCCC2)C(=O)N1Cc1ccc(F)cc1 (stereo not drawn)	none (no result: PABP polyA inh, VIM-2 inh, eIF4H inh, IMP-1 inh-1)
Cc1[nH][nH]c(=O)c1[C@@H](c1ccccc1[N+](=O)[O-])C(C#N)C#N	none
O=C(COc1cc2oc(=O)c3c(c2cc1Cl)CCC3)NCCCN1CCCC1=O	VIM-2 inh 17.6 | IMP-1 inh-2 inactive | VIM-2 FRET ctr inactive | TEM-1 counter-1 inactive | VIM-2 confirm 2 32.0
O=c1oc2cc(Oc3ccc(C(F)(F)F)cc3[N+](=O)[O-])ccc2c2c1CCCC2	none
Cc1ccc(-n2nnnc2SCC(=O)c2cc(C)n(CC3CCCO3)c2C)cc1 (stereo not drawn)	none (no result: VIM-2 inh, IMP-1 inh-1)
Cc1cccn2c(=O)c3cc(C(=O)NCc4ccco4)c(=N)n(C(C)C)c3nc12	VIM-2 inh 12.5 | IMP-1 inh-2 inactive | VIM-2 FRET ctr inactive | TEM-1 counter-1 inactive | VIM-2 confirm 2 27.0
Cc1ccc(C)c(N(CC(=O)NCCC2=CCCCC2)S(C)(=O)=O)c1	none
O=C1C(=Cc2ccco2)C(=O)c2ccccc21	VIM-2 inh 31 | IMP-1 inh-2 inactive | VIM-2 FRET ctr inactive | TEM-1 counter-1 inactive | VIM-2 confirm 2 inactive
C/C(=N\O)c1ccc2c3c([nH]c2c1)CCCC3	VIM-2 inh 22.7, IMP-1 inh-1 8.6 | VIM-2 inh confirm 37.2 | TEM-1 counter-2 inactive | IMP-1 confirm 4.8
COc1ccc(NC(=O)C2Cc3c(-c4ccc(Cl)cc4)ccnc3O2)cc1OC (stereo not drawn)	none (no result: PABP polyA inh, VIM-2 inh, eIF4H inh, IMP-1 inh-1)
CCn1c(SCC(=O)N2CCN(C)CC2)nc2c1c(=O)n(C)c(=O)n2C	VIM-2 inh 55 | IMP-1 inh-2 inactive | VIM-2 FRET ctr inactive | TEM-1 counter-1 inactive | VIM-2 confirm 2 63
CCCn1c(SCC(=O)N2CCN(CC)CC2)nc2c1c(=O)n(C)c(=O)n2C	VIM-2 inh 52 | IMP-1 inh-2 inactive | VIM-2 FRET ctr inactive | TEM-1 counter-1 inactive | VIM-2 confirm 2 61
Cc1n[nH]c(C)c1N1C(=O)c2cccc3cc(Br)cc(c23)C1=O	VIM-2 inh 14.9 | IMP-1 inh-2 inactive | VIM-2 FRET ctr inactive | TEM-1 counter-1 inactive | VIM-2 confirm 2 25.8
O=C(O)CC/C(=C\c1cc([N+](=O)[O-])ccc1Cl)c1nc2ccccc2s1	VIM-2 inh 21.3 | IMP-1 inh-2 inactive | VIM-2 FRET ctr 48.8 | TEM-1 counter-1 inactive | VIM-2 confirm 2 33.6
Cc1cc(C(=O)CN2C(=O)c3ccccc3C2=O)c(C)n1Cc1cccs1	none
CC1(C)c2ssc(=S)c2-c2ccccc2N1C(=O)c1ccco1	none
O=C(NNC(=O)C12CC3CC(CC(C3)C1)C2)[C@@H]1C[C@H]1c1ccccc1	none
CCOC(=O)c1cnc(-n2nc(C)cc2C)nc1NCc1ccccc1	VIM-2 inh 36 | IMP-1 inh-2 inactive | VIM-2 FRET ctr inactive | TEM-1 counter-1 inactive | VIM-2 confirm 2 50
